In brackets after ≈: the same amount, converted by molar mass. Activity calls are given as the source filed them. The calls are words filed in the database; no cut-off is given here.
Experiments:
Mus musculus = assay: Toxicity in ICR mouse at 250 mg/kg, iv after 21 to 22 days; format: organism-based; conditions: in vivo
Acinetobacter baumannii [1] = assay: Antibacterial activity against Acinetobacter baumannii ATCC 17961 after 18 hrs by broth microdilution method; format: functional; conditions: ATCC 17961, 18 h
Acinetobacter baumannii [2] = assay: Antibacterial activity against Acinetobacter baumannii ARC 3486 after 18 hrs by broth microdilution method; format: functional; conditions: ARC 3486, 18 h
Pseudomonas aeruginosa = assay: Antibacterial activity against Pseudomonas aeruginosa PAO1 after 18 hrs by broth microdilution method; format: functional; conditions: PAO1, 18 h
Burkholderia multivorans = assay: Antibacterial activity against Burkholderia multivorans AU0100 after 18 hrs by broth microdilution method; format: functional; conditions: AU0100, 18 h
Staphylococcus aureus [3] = assay: Antibacterial activity against Staphylococcus aureus SG511 after 18 hrs by broth microdilution method; format: functional; conditions: SG511, 18 h
Staphylococcus aureus [4] = assay: Antibacterial activity against Staphylococcus aureus ATCC 11632 after 18 hrs by broth microdilution method; format: functional; conditions: ATCC 11632, 18 h
Escherichia coli = assay: Antibacterial activity against Escherichia coli DCO after 18 hrs by broth microdilution method; format: functional
Acinetobacter baumannii [5] = assay: Antibacterial activity against Acinetobacter baumannii ATCC BAA 1710 after 18 hrs by broth microdilution method; format: functional; conditions: ATCC BAA 1710, 18 h
Acinetobacter baumannii [6] = assay: Antibacterial activity against Acinetobacter baumannii ATCC BAA 1793 after 18 hrs by broth microdilution method; format: functional; conditions: ATCC BAA 1793, 18 h
Acinetobacter baumannii [7] = assay: Antibacterial activity against Acinetobacter baumannii ATCC BAA 1800 after 18 hrs by broth microdilution method; format: functional; conditions: ATCC BAA 1800, 18 h
Acinetobacter baumannii [8] = assay: Antibacterial activity against Acinetobacter baumannii ARC 3484 after 18 hrs by broth microdilution method; format: functional; conditions: ARC 3484, 18 h
Acinetobacter baumannii [9] = assay: Antibacterial activity against Acinetobacter baumannii ARC 5079 after 18 hrs by broth microdilution method; format: functional; conditions: ARC 5079, 18 h
Acinetobacter baumannii [10] = assay: Antibacterial activity against Acinetobacter baumannii ARC 5081 after 18 hrs by broth microdilution method; format: functional; conditions: ARC 5081, 18 h
Acinetobacter baumannii [11] = assay: Antibacterial activity against Acinetobacter baumannii ATCC 19606 after 18 hrs by broth microdilution method; format: functional; conditions: ATCC 19606, 18 h
Acinetobacter baumannii [12] = assay: Antibacterial activity against Acinetobacter baumannii ATCC BAA 1797 after 18 hrs by broth microdilution method; format: functional; conditions: ATCC BAA 1797, 18 h
Acinetobacter baumannii [13] = assay: Antibacterial activity against Acinetobacter baumannii ATCC 17961 infected in ICR mouse assessed as mouse survival rate at 25 mg/kg, iv administered at 30 mins and 24.5 hrs post infection measured 7 days post infection relative to vehicle-treated control; format: functional; conditions: ATCC 17961, iv
Method in brief: (§1)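 Sepsis model in 6- to 8-week-old female ICR mice infected intraperitoneally with A. baumannii ATCC 17961. Treatment given intravenously at 30 min and again at 24.5 h after infection, at 25, 10 or 5 mg/kg. Saline vehicle group as control. Five mice per dose group and six in the vehicle group. Read-out was survival.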

Acinetobacter baumannii [14] = assay: Antibacterial activity against Acinetobacter baumannii ATCC 17961 infected in ICR mouse assessed as mouse survival rate at 10 mg/kg, iv administered at 30 mins and 24.5 hrs post infection measured 7 days post infection relative to vehicle-treated control; format: functional; conditions: ATCC 17961, iv; method in brief: as §1
Acinetobacter baumannii [15] = assay: Antibacterial activity against Acinetobacter baumannii ATCC 17961 infected in ICR mouse assessed as mouse survival rate at 5 mg/kg, iv administered at 30 mins and 24.5 hrs post infection measured 7 days post infection relative to vehicle-treated control; format: functional; conditions: ATCC 17961, iv; method in brief: as §1
[16] = Binding affinity to ferric ion
[17] = Binding affinity to ferric ion at 5 mg after 18 hrs by LC-MS analysis
Method in brief: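 Ferric complex made by adding Fe(acac)3 (1.1 mg) in MeOH (1 mL) to conjugate (5.0 mg) in MeOH (1 mL). Analysed by LC on a C18 column (2.2 μm particles) at 40 °C, with a water/acetonitrile mobile phase. UV-vis diode-array detection over 190−400 nm, plus MS.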

Acinetobacter baumannii [18] = assay: Antibacterial activity against Acinetobacter baumannii ATCC 17961 infected in ICR mouse assessed as mouse survival rate at 50 mg/kg, iv administered at 30 mins and 24.5 hrs post infection measured 7 days post infection; format: functional, organism-based
Method in brief: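 Female ICR mice, 6 to 8 weeks old, infected intraperitoneally with A. baumannii ATCC 17961 (sepsis model). Treatments were given intravenously at 30 min and 24.5 h after infection, with saline as vehicle. Survival was scored as the fraction of mice alive per group (3 to 6 mice per group).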

SMILES | MIC (Acinetobacter baumannii [1]) [µM] | MIC (Acinetobacter baumannii [2]) [µM] | MIC (Pseudomonas aeruginosa) [µM] | MIC (Burkholderia multivorans) [µM] | MIC (Staphylococcus aureus [3]) [µM] | MIC (Staphylococcus aureus [4]) [µM] | MIC (Escherichia coli) [µM] | MIC (Acinetobacter baumannii [5]) [µM] | MIC (Acinetobacter baumannii [6]) [µM] | MIC (Acinetobacter baumannii [7]) [µM] | MIC (Acinetobacter baumannii [8]) [µM] | MIC (Acinetobacter baumannii [9]) [µM] | MIC (Acinetobacter baumannii [10]) [µM] | MIC (Acinetobacter baumannii [11]) [µM] | MIC (Acinetobacter baumannii [12]) [µM] | other results
CCCCCCCCCC(=O)N[C@@H](Cc1c[nH]c2ccccc12)C(=O)N[C@H](CC(N)=O)C(=O)N[C@@H](CC(=O)O)C(=O)N[C@@H]1C(=O)NCC(=O)N[C@@H](CCCNC(=O)CCCC(=O)N(O)CCCCCNC(=O)CCC(=O)N(CCCCNC(=O)c2cccc(O)c2O)CCCNC(=O)c2cccc(O)c2O)C(=O)N[C@@H](CC(=O)O)C(=O)N[C@H](C)C(=O)N[C@@H](CC(=O)O)C(=O)NCC(=O)N[C@H](CO)C(=O)N[C@@H]([C@@H](C)CC(=O)O)C(=O)N[C@@H](CC(=O)c2ccccc2N)C(=O)O[C@@H]1C [listing 1 of 2 here] | – | – | – | – | – | – | – | – | – | – | – | – | – | – | – | Activity (Mus musculus): Non-Toxic
CCCCCCCCCC(=O)N[C@@H](Cc1c[nH]c2ccccc12)C(=O)N[C@H](CC(N)=O)C(=O)N[C@@H](CC(=O)O)C(=O)N[C@@H]1C(=O)NCC(=O)N[C@@H](CCCNC(=O)CCCC(=O)N(O)CCCCCNC(=O)CCC(=O)N(CCCCNC(=O)c2cccc(O)c2O)CCCNC(=O)c2cccc(O)c2O)C(=O)N[C@@H](CC(=O)O)C(=O)N[C@H](C)C(=O)N[C@@H](CC(=O)O)C(=O)NCC(=O)N[C@H](CO)C(=O)N[C@@H]([C@@H](C)CC(=O)O)C(=O)N[C@@H](CC(=O)c2ccccc2N)C(=O)O[C@@H]1C [listing 2 of 2 here] | 0.4 (≈ 0.934 µg/mL) | 0.4 (≈ 0.934 µg/mL) | > 100 | > 100 | 6 (≈ 14 µg/mL) | 12.5 (≈ 29.2 µg/mL) | > 100 | 0.8 (≈ 1.87 µg/mL) | 0.8 (≈ 1.87 µg/mL) | 0.8 (≈ 1.87 µg/mL) | 0.4 (≈ 0.934 µg/mL) | 0.8 (≈ 1.87 µg/mL) | 0.4 (≈ 0.934 µg/mL) | 0.8 (≈ 1.87 µg/mL) | 0.8 (≈ 1.87 µg/mL) | survival at 25 mg/kg (Acinetobacter baumannii [13]): 80%; survival at 10 mg/kg (Acinetobacter baumannii [14]): 80%; survival at 5 mg/kg (Acinetobacter baumannii [15]): 20%
CCCCCCCCCC(=O)N[C@@H](Cc1c[nH]c2ccccc12)C(=O)N[C@@H](CC(N)=O)C(=O)N[C@@H](CC(=O)O)C(=O)N[C@@H]1C(=O)NCC(=O)N[C@@H](CCCNC(=O)CCCC(=O)N(CCCCCNC(=O)CCC(=O)N(CCCCNC(=O)c2cccc(OCc3ccccc3)c2OCc2ccccc2)CCCNC(=O)c2cccc(OCc3ccccc3)c2OCc2ccccc2)OCc2ccccc2)C(=O)N[C@@H](CC(=O)O)C(=O)N[C@H](C)C(=O)N[C@@H](CC(=O)O)C(=O)NCC(=O)N[C@H](CO)C(=O)N[C@@H]([C@@H](C)CC(=O)O)C(=O)N[C@@H](CC(=O)c2ccccc2N)C(=O)O[C@@H]1C | > 50 | > 50 | – | – | – | – | – | > 50 | > 50 | > 50 | > 50 | > 50 | > 50 | > 50 | > 50 | Activity [16]: inactive
CCCCCCCCCC(=O)N[C@@H](Cc1c[nH]c2ccccc12)C(=O)N[C@@H](CC(N)=O)C(=O)N[C@@H](CC(=O)O)C(=O)N[C@@H]1C(=O)NCC(=O)N[C@@H](CCCNC(=O)CCCC(=O)N(O)CCCCCNC(=O)CCC(=O)N(CCCCNC(=O)c2cccc(O)c2O)CCCNC(=O)c2cccc(O)c2O)C(=O)N[C@@H](CC(=O)O)C(=O)N[C@H](C)C(=O)N[C@@H](CC(=O)O)C(=O)NCC(=O)N[C@H](CO)C(=O)N[C@@H]([C@@H](C)CC(=O)O)C(=O)N[C@@H](CC(=O)c2ccccc2N)C(=O)O[C@@H]1C | – | – | – | – | – | – | – | – | – | – | – | – | – | – | – | Activity [17]: Active
NCC[C@H](O)C(=O)N[C@@H]1C[C@H](N)[C@@H](O[C@H]2O[C@H](CN)[C@@H](O)[C@H](O)[C@H]2O)[C@H](O)[C@H]1O[C@H]1O[C@H](CO)[C@@H](O)[C@H](N)[C@H]1O [AMIKACIN] | 1.7 (≈ 0.996 µg/mL) | > 50 | – | – | – | – | – | > 50 | > 50 | > 50 | > 27 | > 50 | > 50 | 3.4 (≈ 1.99 µg/mL) | 27 (≈ 15.8 µg/mL) | –
O=C(O)c1cn(C2CC2)c2cc(N3CCNCC3)c(F)cc2c1=O [CIPROFLOXACIN] | 0.2 (≈ 0.0663 µg/mL) | > 25 | 0.5 (≈ 0.166 µg/mL) | > 25 | 0.5 (≈ 0.166 µg/mL) | 0.5 (≈ 0.166 µg/mL) | 0.5 (≈ 0.166 µg/mL) | > 25 | > 25 | > 25 | > 25 | > 25 | > 25 | 0.8 (≈ 0.265 µg/mL) | > 25 | –
CCCCCCCCCC(=O)N[C@@H](Cc1c[nH]c2ccccc12)C(=O)N[C@@H](CC(N)=O)C(=O)N[C@@H](CC(=O)O)C(=O)N[C@@H]1C(=O)NCC(=O)N[C@@H](CCCN)C(=O)N[C@@H](CC(=O)O)C(=O)N[C@H](C)C(=O)N[C@@H](CC(=O)O)C(=O)NCC(=O)N[C@H](CO)C(=O)N[C@@H]([C@H](C)CC(=O)O)C(=O)N[C@@H](CC(=O)c2ccccc2N)C(=O)O[C@@H]1C [DAPTOMYCIN] | > 100 | > 100 | > 100 | > 100 | 0.05 (≈ 0.081 µg/mL) | 0.4 (≈ 0.648 µg/mL) | > 100 | > 100 | > 100 | > 100 | > 100 | > 100 | > 100 | – | > 100 | Activity (Acinetobacter baumannii [18]): inactive

Source: ChEMBL document CHEMBL4014288, “Targeted Antibiotic Delivery: Selective Siderophore Conjugation with Daptomycin Confers Potent Activity against Multidrug Resistant Acinetobacter baumannii Both in Vitro and in Vivo” (J Med Chem, 2017)
